{"data": "Experimental data of several laboratories", "target": "Homeodomain-interacting protein kinase 3 (HIPK3, Homo sapiens, UniProt Q9H422)", "note": "Compare with care: the assays were run in different laboratories."}
{"Compound": "N[C@H]1CCN(c2nccc(-c3cnn4ncccc34)n2)C1", "effect on": "binding", "tested at": "1 µM", "remaining binding [%]": 91}
{"Compound": "C=CC(=O)N1CCC(C(=O)NCC(=O)N2CCN(c3nc(-c4cnc(N)nc4C(F)F)nc(N4CCOCC4)n3)CC2)CC1", "effect on": "binding", "method": "competition with immobilised ligand", "tested at": "1 µM", "remaining binding [%]": 100}
{"Compound": "O=C(O)c1cc(-c2ccc(C3CCNCC3)cc2)c2ccc(-c3ccc(C(F)(F)F)cc3)cc2c1", "effect on": "cell-free assay", "method": "competition with immobilised ligand", "tested at": "1 µM", "remaining binding [%]": 100}
{"Compound": "O=C(c1ccc(Nc2ncc(Cl)c(-c3cc4ccccc4s3)n2)cc1)N1CCC(N2CCCC2)CC1", "effect on": "binding", "method": "competition with immobilised ligand", "tested at": "1 µM", "remaining binding [%]": 1.8}
{"Compound": "O=C(N[C@H]1CCCCC/C=C\\C2C[C@@]2(C(=O)O)NC(=O)[C@@H]2C[C@@H](Oc3ccncc3)CN2C1=O)OC1CCCC1 (stereo partly shown)", "effect on": "binding", "method": "competition with immobilised ligand", "tested at": "1 µM", "remaining binding [%]": 100}
{"Compound": "CC1CCCN1c1nccc(-c2cnn3ncccc23)n1 (stereo not shown)", "effect on": "binding", "tested at": "1 µM", "remaining binding [%]": 100}
{"Compound": "Nc1ncc2c(n1)-c1c([nH]c3ccc(C#CC4CC4)cc13)CCCC2", "effect on": "binding", "method": "competition with immobilised ligand", "tested at": "1 µM", "remaining binding [%]": 78}
{"Compound": "C[C@@H](c1ccc(-n2cnc3c(N)ncnc32)cc1)N1CCc2nn(C)c(Cc3ccccc3)c2C1=O", "effect on": "binding", "method": "competition with immobilised ligand", "tested at": "0.1 µM", "remaining binding [%]": 64}
{"Compound": "CN(C)c1nccc(-c2cnn3ncccc23)n1", "effect on": "binding", "tested at": "1 µM", "remaining binding [%]": 51}
{"Compound": "CC(=O)N1CCC(c2ccc(C(=O)NC3=NCCN3)cc2C(F)(F)F)CC1", "effect on": "cell-free assay", "method": "competition with immobilised ligand", "tested at": "1 µM", "remaining binding [%]": 72}
{"Compound": "Cc1cnn2ncc(-c3ccnc(N(C)C)n3)c2c1", "effect on": "binding", "tested at": "1 µM", "remaining binding [%]": 68}
{"Compound": "O=C(Nc1ccc(Oc2ccc(F)cc2)cc1)N1CCc2ncccc2[C@H]1c1ccc(F)cc1", "effect on": "cell-free assay", "method": "competition with immobilised ligand", "tested at": "1 µM", "remaining binding [%]": 92}
{"Compound": "CN(c1nccc(-c2cnn3ncccc23)n1)C1CC1", "effect on": "binding", "tested at": "1 µM", "remaining binding [%]": 100}
{"Compound": "O=C(NCCCN1CCOCC1)c1ccc(Nc2ncc(Cl)c(-c3ccc(Cl)s3)n2)cc1", "effect on": "binding", "method": "competition with immobilised ligand", "tested at": "1 µM", "remaining binding [%]": 15}
{"Compound": "O=C(Nc1c[nH]nc1C(=O)NC1CCNCC1)c1cc(F)cc(F)c1", "effect on": "binding", "method": "competition with immobilised ligand", "tested at": "1 µM", "remaining binding [%]": 41}
{"Compound": "C[C@@H]1CCN(c2nccc(-c3cnn4ncccc34)n2)C1", "effect on": "binding", "tested at": "1 µM", "remaining binding [%]": 68}
{"Compound": "Cc1cc(NC(=O)c2cccc(S(F)(F)(F)(F)F)c2)cc(-n2ccn3nc(-c4cccnc4)cc23)c1", "effect on": "cell-free assay", "method": "competition with immobilised ligand", "tested at": "1 µM", "remaining binding [%]": 88.8}
{"Compound": "CN(CCCC(F)(F)F)c1nccc(-c2cnn3ncccc23)n1", "effect on": "binding", "tested at": "1 µM", "remaining binding [%]": 88}
{"Compound": "CCC(=O)N[C@H]1CC[C@@H](C(=O)N(C)c2ccc(-c3nc4ccccc4o3)cc2)C1", "effect on": "cell-free assay", "method": "competition with immobilised ligand", "tested at": "1 µM", "remaining binding [%]": 74}
{"Compound": "O=C(c1ccc(Nc2nccc(-c3cc4ccccc4s3)n2)cc1)N1CCC(N2CCCC2)CC1", "effect on": "binding", "method": "competition with immobilised ligand", "tested at": "1 µM", "remaining binding [%]": 19}
{"Compound": "O=C(NCc1ncc(C(F)(F)F)cc1Cl)c1ccc2c(c1)C1(CCS(=O)(=O)CC1)[C@@H](C1CC1)N2S(=O)(=O)c1ccc(F)cc1", "effect on": "cell-free assay", "method": "competition with immobilised ligand", "tested at": "1 µM", "remaining binding [%]": 81}
{"Compound": "COc1cnc(Nc2cccc(S(N)(=O)=O)c2)nc1N1CCN(c2ccccc2)C(=O)C1", "effect on": "binding", "method": "competition with immobilised ligand", "tested at": "1 µM", "remaining binding [%]": 82}
